Test results reported in ChEMBL document CHEMBL4130635, “2,4-Diaminoquinazolines as Dual Toll-like Receptor (TLR) 7/8 Modulators for the Treatment of Hepatitis B Virus” (J Med Chem, 2018).
The source made the active and inactive calls. The calls are words filed in the database; no cut-off is given here.

Experiments:
Cynomolgus monkey [1] = assay: Induction of ISG response in cynomolgus monkey plasma assessed as upregulation of Isg15 mRNA expression at 1 mg/kg, po after 24 hrs by Fluidigm RT-qPCR analysis (reference value: 1); format: functional, Macaca fascicularis
In short: (§1)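 Cynomolgus monkeys, single oral doses of 1, 3, 9 and 30 mg/kg with a planned 2-week wash-out between doses. Systemic ISG (ISG15, Mx1, OAS1) mRNA was measured by Fluidigm RT-qPCR at 1, 2, 4, 8 and 24 h postdose.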

Cynomolgus monkey [2] = assay: Proinflammatory activity in cynomolgus monkey plasma assessed as IL-6 levels at 9 mg/kg, po after 24 hrs by Luminex assay (reference value: 80 pg/ml); format: functional, Macaca fascicularis
[3] = Cytotoxicity against HEK293 cells assessed as reduction in cell viability after 6 hrs by ATP lite assay; format: cell-based; details: human
Cynomolgus monkey [4] = assay: Induction of ISG response in cynomolgus monkey plasma assessed as upregulation of Mx1 mRNA expression at 30 mg/kg, po after 24 hrs by Fluidigm RT-qPCR analysis (reference value: 1); format: functional, Macaca fascicularis; in short: as §1
[5] = Cmax in C57BL/6J mouse liver at 0.3 mg/kg, po by LC-MS analysis; format: ADME, organism-based; design: dose 0.3 mg/kg, route oral
In short: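 Healthy C57BL/6 mice, groups of 15, given a single oral dose (0.3, 1, 3, 10 or 30 mg/kg) in 20% HP-β-CD. Blood drawn at 0.5 h. Three mice per group sacrificed at 0.5, 1, 2, 4 or 7 h, and compound in plasma and liver measured by LC−MS. Values rounded to whole numbers.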

Plasma [6] = assay: Effect on cytokine profile in C57BL/6J mouse plasma assessed as IL-12p70 levels at 1 mg/kg, po by multiplex assay (reference value: 560 pg/ml); format: functional
In short: (§2)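 Single oral gavage in 20% HP-β-CD to healthy C57BL/6 mice, groups of 15 at 0.3, 1, 3, 10 or 30 mg/kg. Three mice per group sacrificed at 0.5, 1, 2, 4 or 7 h. Plasma and liver cytokines by multiplex, maximum level reported, rounded to nearest multiple of 5.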

Plasma [7] = assay: Induction of IFNalpha levels in C57BL/6J mouse plasma at 3 mg/kg, po by ELISA; format: functional
[8] = AUC (0 to last) in C57BL/6J mouse plasma at 30 mg/kg, po by LC-MS analysis; format: ADME, organism-based; design: dose 30 mg/kg, time 0 - last, route oral
In short: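 Healthy C57BL/6 mice were dosed once by mouth at 0.3, 1, 3, 10 or 30 mg/kg in 20% HP-β-CD, in groups of 15 per dose. Three mice per group were sacrificed at 0.5, 1, 2, 4 or 7 h, and plasma and liver compound levels were measured by LC–MS. Values were rounded to whole numbers.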

Cynomolgus monkey [9] = assay: Activation of monocytes in cynomolgus monkey plasma assessed as upregulation of MIP1 levels at 1 mg/kg, po after 24 hrs by Luminex assay (reference value: 37 pg/ml); format: functional, Macaca fascicularis
[10] = target: T1, TLR7 and TLR8 (Homo sapiens) (UniProt Q9NYK1+Q9NR97); assay: Agonist activity at TLR7/8 in human PBMCs co-cultured with primary human hepatocytes infected with HBV genotype C for 12 days assessed as increase in MCP1 levels up to 5 uM measured after 42 days
T1 sequence (Q9NR97 whole entry, looked up, one chain of several): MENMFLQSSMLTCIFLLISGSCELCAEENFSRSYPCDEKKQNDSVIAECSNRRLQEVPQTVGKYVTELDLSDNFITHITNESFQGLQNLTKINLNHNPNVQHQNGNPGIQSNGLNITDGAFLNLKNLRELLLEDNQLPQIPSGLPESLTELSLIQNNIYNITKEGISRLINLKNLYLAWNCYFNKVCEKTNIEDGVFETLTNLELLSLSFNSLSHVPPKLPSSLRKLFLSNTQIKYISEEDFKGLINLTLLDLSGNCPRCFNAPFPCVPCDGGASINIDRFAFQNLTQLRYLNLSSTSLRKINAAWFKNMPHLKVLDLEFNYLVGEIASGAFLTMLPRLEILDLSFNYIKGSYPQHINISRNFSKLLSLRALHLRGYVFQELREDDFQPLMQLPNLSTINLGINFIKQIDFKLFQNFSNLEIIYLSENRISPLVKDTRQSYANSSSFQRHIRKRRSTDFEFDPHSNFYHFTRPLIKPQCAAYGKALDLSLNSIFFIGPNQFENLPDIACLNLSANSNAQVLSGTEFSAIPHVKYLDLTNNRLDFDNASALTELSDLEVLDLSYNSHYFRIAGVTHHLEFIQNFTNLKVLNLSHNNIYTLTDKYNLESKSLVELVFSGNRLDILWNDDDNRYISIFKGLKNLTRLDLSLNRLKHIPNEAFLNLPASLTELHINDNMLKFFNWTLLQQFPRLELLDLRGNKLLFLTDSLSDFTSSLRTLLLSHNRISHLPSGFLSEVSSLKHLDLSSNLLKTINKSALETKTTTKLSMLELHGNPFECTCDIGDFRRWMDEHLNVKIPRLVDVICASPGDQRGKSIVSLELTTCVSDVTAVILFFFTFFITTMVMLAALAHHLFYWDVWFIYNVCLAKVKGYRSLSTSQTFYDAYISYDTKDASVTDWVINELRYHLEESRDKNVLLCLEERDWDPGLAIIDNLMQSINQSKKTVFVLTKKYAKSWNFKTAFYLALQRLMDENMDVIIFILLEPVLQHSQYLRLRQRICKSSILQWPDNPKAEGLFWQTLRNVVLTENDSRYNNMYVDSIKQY

Liver = assay: Anti-inflammatory activity in C57BL/6J mouse liver assessed as IL-10 levels at 10 mg/kg, po by multiplex assay (reference value: 2 pg/g); format: functional; in short: as §2
Plasma [11] = assay: Anti-inflammatory activity in C57BL/6J mouse plasma assessed as IL-10 levels at 1 mg/kg, po by multiplex assay (reference value: 120 pg/ml); format: functional; in short: as §2
[12] = target: T2, Toll-like receptor 7 (Homo sapiens) (UniProt Q9NYK1); assay: Agonist activity at TLR7 in human PBMC assessed as suppression of HCV replicon replication in human HuH7 luc/neo cells harboring RNA encoding bicistronic expression construct comprising wild type HCV type 1b NS3-NS5B regions exposed to conditioned media from compound treated PBMCs after 24 hrs by luciferase reporter gene assay; format: cell-based
T2 sequence (whole entry): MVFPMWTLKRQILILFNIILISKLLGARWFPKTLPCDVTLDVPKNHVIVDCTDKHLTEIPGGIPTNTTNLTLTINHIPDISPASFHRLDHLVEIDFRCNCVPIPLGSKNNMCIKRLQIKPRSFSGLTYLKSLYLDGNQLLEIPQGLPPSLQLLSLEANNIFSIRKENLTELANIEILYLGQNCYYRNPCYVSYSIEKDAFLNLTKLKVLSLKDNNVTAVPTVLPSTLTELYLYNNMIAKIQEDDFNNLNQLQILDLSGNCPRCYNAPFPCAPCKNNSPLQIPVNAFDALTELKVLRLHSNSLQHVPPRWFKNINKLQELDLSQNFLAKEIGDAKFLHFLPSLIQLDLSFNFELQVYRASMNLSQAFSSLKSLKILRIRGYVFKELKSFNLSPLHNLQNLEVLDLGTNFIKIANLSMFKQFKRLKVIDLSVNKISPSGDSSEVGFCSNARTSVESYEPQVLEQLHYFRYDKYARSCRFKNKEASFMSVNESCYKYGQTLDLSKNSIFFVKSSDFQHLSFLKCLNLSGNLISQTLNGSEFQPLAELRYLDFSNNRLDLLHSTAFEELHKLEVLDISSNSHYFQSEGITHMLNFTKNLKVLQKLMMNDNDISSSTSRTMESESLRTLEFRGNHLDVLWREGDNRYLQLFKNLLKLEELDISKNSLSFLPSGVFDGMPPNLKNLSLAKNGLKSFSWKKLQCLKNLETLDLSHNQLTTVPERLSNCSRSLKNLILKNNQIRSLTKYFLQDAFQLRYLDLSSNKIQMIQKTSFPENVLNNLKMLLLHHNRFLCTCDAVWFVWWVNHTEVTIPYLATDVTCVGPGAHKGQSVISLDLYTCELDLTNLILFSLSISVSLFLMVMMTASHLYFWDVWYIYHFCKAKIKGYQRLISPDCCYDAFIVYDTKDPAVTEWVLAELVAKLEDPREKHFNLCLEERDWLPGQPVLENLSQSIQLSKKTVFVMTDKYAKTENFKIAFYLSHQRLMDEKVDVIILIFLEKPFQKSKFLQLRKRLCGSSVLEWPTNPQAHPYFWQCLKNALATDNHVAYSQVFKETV
In short: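 Human PBMCs were incubated with compound. Their medium was then transferred onto an HCV replicon system, so the antiviral read-out reflects interferon and cytokines the PBMCs induced. Values are reported as lowest effective concentration (LEC), averaged when determined in two or more independent experiments.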

Plasma [13] = assay: Proinflammatory activity in C57BL/6J mouse plasma assessed as IL-1beta levels at 3 mg/kg, po by multiplex assay (reference value: 60 pg/ml); format: functional
[14] = Metabolic stability in mouse liver microsomes assessed as compound metabolized at 1 uM after 15 mins; format: ADME, microsome; details: read-out: Drug metabolism
In short: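 Mouse (M) or human (H) liver microsomes incubated with compound at 1 μM; percent metabolized after 15 min.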

[15] = target: T1, TLR7 and TLR8 (Homo sapiens); assay: Agonist activity at TLR7/8 in human PBMCs co-cultured with primary human hepatocytes infected with HBV genotype C for 12 days assessed as increase in TNFalpha levels up to 5 uM measured after 42 days
[16] = target: T1, TLR7 and TLR8 (Homo sapiens); assay: Agonist activity at TLR7/8 in human PBMCs co-cultured with primary human hepatocytes infected with HBV genotype C for 12 days assessed as increase in IL-6 levels up to 5 uM measured after 42 days

With `CCC[C@@H](CCO)Nc1nc(N)nc2c(F)cccc12` the “fold change (FC)” value (Cynomolgus monkey [1]) was 145, the Activity (Cynomolgus monkey [2]) was 2265 pg/mL and the CC50 at 6 h [3] was > 24 µM. For the same compound, the “fold change (FC)” value (Cynomolgus monkey [4]) was 65, the Cmax [5] was 32 ng/g and the Activity (Plasma [6]) was 380 pg/mL. It also gave an Activity (Plasma [7]) of 695 pg/mL, an AUC(0-t) [8] of 679 ng·h/mL and an Activity (Cynomolgus monkey [9]) of 44 pg/mL. For the same compound, the Activity [10] was “Active”, the Activity (Liver) was 2265 pg/g and the Activity (Plasma [11]) was 485 pg/mL. For the same compound, the MEC [12] was 0.25 µM, the Activity (Plasma [13]) was 40 pg/mL and the metabolised at 0.25 h, 1 µM [14] was 93%. For the same compound, the Activity [15] was “Active” and the Activity [16] was “Active”.
